{"source": "ChEMBL document CHEMBL1121782", "about": "“New monofunctional reagents for DNA as possible agents for the photochemotherapy of psoriasis: derivatives of 4,5'-dimethylangelicin” (J Med Chem, 1981)", "key": {"Nucleic Acid": {"test_system": "Nucleic Acid", "experiment": "The compound was tested for its ability to bind to calf thymus DNA", "assay_type": "nucleic-acid assay", "details": "Bos taurus", "how_it_was_run": "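Calf thymus DNA (hypochromicity over 40%) in water with 1.5 × 10-2 M NaCl and 1 × 10^-3 M EDTA, no irradiation. Ground-state binding by equilibrium dialysis or fluorimetric titration. r (ligand bound per nucleotide) and c (free ligand, mol/L) plotted per Scatchard. Intrinsic constant K and site size n fitted iteratively to McGhee–von Hippel by least squares until both changed by less than 1%.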"}, "Mus musculus [1]": {"species": "Mus musculus", "experiment": "compound was evaluated for its ability to inhibit DNA synthesis in Ehrlich ascites tumor cells by irradiation (365 nM)", "assay_type": "functional", "how_it_was_run": "(§1)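 Ehrlich ascites tumor cells in Hank's solution (2 × 10^7 cells/mL) irradiated on ice with 1.9 × 10^-5 M compound, Philips HPW 125 lamp at 20 cm (2.02 × 10^16 quanta/s incident). 2 × 10^6 cells then pulsed 15 min at 37 °C with 1 μCi [3H]thymidine (DNA) or [3H]uridine (RNA). Acid-insoluble counts taken as % of untreated cells. D50 is the UV-A dose giving 50% inhibition. Each dose run at least in duplicate.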"}, "[2]": {"experiment": "Specific radioactivity of the compound.", "assay_type": "ADME"}, "[3]": {"experiment": "Water solubility of the compound", "assay_type": "ADME", "details": "for S: buffer; for solubility: water, read-out: S"}, "Mus musculus [4]": {"species": "Mus musculus", "experiment": "Compound was evaluated for its ability to inhibit RNA synthesis in Ehrlich ascites tumor cells by irradiation (365 nM),", "assay_type": "functional", "how_it_was_run": "as §1"}, "Mus musculus [5]": {"species": "Mus musculus", "experiment": "Compound was evaluated for its ability to inhibit DNA synthesis in Ehrlich ascites tumor cells by irradiation (365 nM)", "assay_type": "functional", "how_it_was_run": "(§2)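 Ehrlich ascites tumour cells in Hank's solution (2 × 10^7 cells/mL) irradiated on ice with UV-A (Philips HPW 125, 20 cm; 2.02 × 10^16 quanta/s on whole sample) with 1.9 × 10^-5 M compound. Then 2 × 10^6 cells incubated 15 min at 37 °C with 1 μCi [3H]thymidine (DNA) or [3H]uridine (RNA). TCA-insoluble counts as % of untreated; D50 = UV dose giving 50% inhibition; doses ≥duplicate.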"}, "Mus musculus [6]": {"species": "Mus musculus", "experiment": "Compound was evaluated for its ability to inhibit RNA synthesis in Ehrlich ascites tumor cells by irradiation (365 nM)", "assay_type": "functional", "how_it_was_run": "as §2"}}, "data": [{"smiles": "COCc1c(C)oc2ccc3c(C)cc(=O)oc3c12", "values": [{"measurement": "K", "setting": "Nucleic Acid", "result": 700}, {"measurement": "D50", "setting": "Mus musculus [1]", "result": 22.7, "unit": "quanta*10e-18"}, {"measurement": "Specific radioactivity", "setting": "[2]", "result": 0.21, "unit": "Ci/M"}, {"measurement": "S", "setting": "[3]", "result": 0.000056, "unit": "M l-1"}, {"measurement": "solubility", "setting": "[3]", "result": 15.3, "unit": "µg/mL"}, {"measurement": "D50", "setting": "Mus musculus [4]", "result": 13.8, "unit": "quanta*10e-18"}]}, {"smiles": "O=c1ccc2ccc3occc3c2o1", "note": "[ANGELICIN]", "values": [{"measurement": "D50", "setting": "Mus musculus [5]", "result": 25, "unit": "quanta*10e-18"}, {"measurement": "Specific radioactivity", "setting": "[2]", "result": 1.59, "unit": "Ci/M"}, {"measurement": "D50", "setting": "Mus musculus [6]", "result": 23.3, "unit": "quanta*10e-18"}]}, {"smiles": "Cc1oc2ccc3c(C)cc(=O)oc3c2c1CO", "values": [{"measurement": "K", "setting": "Nucleic Acid", "result": 1250}, {"measurement": "D50", "setting": "Mus musculus [1]", "result": 9.2, "unit": "quanta*10e-18"}, {"measurement": "Specific radioactivity", "setting": "[2]", "result": 0.13, "unit": "Ci/M"}, {"measurement": "S", "setting": "[3]", "result": 0.00007, "unit": "M l-1"}, {"measurement": "solubility", "setting": "[3]", "result": 17.1, "unit": "µg/mL"}, {"measurement": "D50", "setting": "Mus musculus [4]", "result": 13.8, "unit": "quanta*10e-18"}]}, {"smiles": "Cc1cc2c(ccc3c(C)cc(=O)oc32)o1", "values": [{"measurement": "K", "setting": "Nucleic Acid", "result": 1400}, {"measurement": "D50", "setting": "Mus musculus [1]", "result": 10.8, "unit": "quanta*10e-18"}, {"measurement": "Specific radioactivity", "setting": "[2]", "result": 5.11, "unit": "Ci/M"}, {"measurement": "S", "setting": "[3]", "result": "3.7e-05", "unit": "M l-1"}, {"measurement": "solubility", "setting": "[3]", "result": 8, "unit": "µg/mL"}, {"measurement": "D50", "setting": "Mus musculus [4]", "result": 13.5, "unit": "quanta*10e-18"}]}, {"smiles": "Cc1oc2ccc3c(C)cc(=O)oc3c2c1CN.Cl", "values": [{"measurement": "K", "setting": "Nucleic Acid", "result": 16300}, {"measurement": "D50", "setting": "Mus musculus [1]", "result": 100, "unit": "quanta*10e-18"}, {"measurement": "Specific radioactivity", "setting": "[2]", "result": 0.13, "unit": "Ci/M"}, {"measurement": "S", "setting": "[3]", "result": "> 0.004", "unit": "M l-1"}, {"measurement": "solubility", "setting": "[3]", "result": "> 1000", "unit": "µg/mL"}, {"measurement": "D50", "setting": "Mus musculus [4]", "result": 100, "unit": "quanta*10e-18"}]}]}
